The results in this text go back to ChEMBL document CHEMBL1126873, “Inhibitors of acyl-Coa:cholesterol acyltransferase. 4. A novel series of urea ACAT inhibitors as potential hypocholesterolemic agents” (J Med Chem, 1993).

One assay deals with O-acyltransferase (Oryctolagus cuniculus, UniProt G1SFD9). The assay is described as follows: In vitro inhibition of Acyl coenzyme A:cholesterol acyltransferase using intestinal microsomes isolated from cholesterol fed rabbits. Set-up: species or system Intestine.
Another assay is filed under the species Rattus norvegicus. The assay is described as follows: Percent change in total cholesterol (TC) in cholic acid, cholesterol and peanut oil fed rats. The assay is classed as functional. The procedure, abridged: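 Rats fed a diet of cholic acid (0.3%), cholesterol (1.5%) and peanut oil (5.5%) received each compound in the diet at 0.05% for one week. Plasma total cholesterol was measured and expressed as percent change from control. Significance versus control was tested.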

As a reminder, the IC50 is the point on the concentration scale where inhibition reaches its midpoint. A high value points to lower potency.

Chain of O-acyltransferase (G1SFD9 1-524): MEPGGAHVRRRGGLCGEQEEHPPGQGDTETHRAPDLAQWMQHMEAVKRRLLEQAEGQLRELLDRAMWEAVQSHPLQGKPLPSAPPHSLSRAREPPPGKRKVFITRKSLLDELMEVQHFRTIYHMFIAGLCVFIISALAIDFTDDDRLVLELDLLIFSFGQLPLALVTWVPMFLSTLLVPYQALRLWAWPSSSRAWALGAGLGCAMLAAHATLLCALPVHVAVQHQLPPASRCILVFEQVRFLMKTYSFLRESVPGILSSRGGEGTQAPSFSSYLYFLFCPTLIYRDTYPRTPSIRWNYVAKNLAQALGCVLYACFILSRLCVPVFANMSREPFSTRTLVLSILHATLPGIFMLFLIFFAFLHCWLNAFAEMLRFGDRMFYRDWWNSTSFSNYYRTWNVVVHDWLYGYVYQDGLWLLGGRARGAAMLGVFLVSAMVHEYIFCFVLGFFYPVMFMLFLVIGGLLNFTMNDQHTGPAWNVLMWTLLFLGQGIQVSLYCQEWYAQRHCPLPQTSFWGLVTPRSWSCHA

Turning to `CC(C)c1cccc(C(C)C)c1NC(=O)NC1CCCc2ccccc21` (configuration not stated), the IC50 against O-acyltransferase was determined as 850 nM.
In turn, `CC(C)c1cccc(C(C)C)c1NC(=O)NCCCc1ccccc1` showed an IC50 at O-acyltransferase of 191 nM.
Same read-out and setting: the same measure for `CCCCCCC(CCCCCC)(CNC(=O)Nc1c(C(C)C)cccc1C(C)C)c1ccccc1`: 120 nM.
For `CC(C)c1cccc(C(C)C)c1OC(=O)NCC1(c2ccccc2)CCCC1`, the midpoint of inhibition on O-acyltransferase, the IC50, lay at 49 nM.
With `CC(C)c1cccc(C(C)C)c1NS(=O)(=O)NCC1(c2ccccc2)CCCC1`, the IC50 at O-acyltransferase came out at 180 nM.
At O-acyltransferase, `CC(C)c1cccc(C(C)C)c1NC(=O)NCCc1cccc2ccccc12` registered an IC50 of 41 nM.
In turn, `COc1cccc(NC(=O)NCC2(c3ccccc3)CCCCC2)c1` returned an IC50 against O-acyltransferase of 2500 nM.
Still for that read-out and setting: the figure for `CCCC(CCC)(CNC(=O)Nc1c(C(C)C)cccc1C(C)C)c1ccccc1` is 30 nM; for `CC(C)c1cccc(C(C)C)c1NC(=O)NC(C)(C)Cc1ccccc1` it is 77 nM.
Consider `CC(C)c1cccc(C(C)C)c1NC(=O)NCC1(c2ccccc2)CCCCC1`, for which the half-maximal inhibitory concentration (IC50) against O-acyltransferase is 21 nM. Besides, in the assay listed under Rattus norvegicus, the Change was -73%.
On to `Cc1cccc(C(C)C)c1NC(=O)NCC1(c2ccccc2)CCCC1`, for which the IC50 at O-acyltransferase was determined as 16 nM. Further, the Change in the assay listed under Rattus norvegicus is on record as -65%.
Compound `COc1ccc(NC(=O)NCC2(c3ccccc3)CCCCC2)cc1` came in with a 50% inhibitory concentration (IC50) on O-acyltransferase of 4900 nM. This lies in the single-digit micromolar range.
Compound `Cc1ccc(NC(=O)NCC2(c3ccccc3)CCCCC2)cc1` had an IC50 at O-acyltransferase of 4500 nM.
With `Cc1cccc(C(C)(C)C)c1NC(=O)NCC1(c2ccccc2)CCCCC1`, the IC50 against O-acyltransferase was found to be 54 nM. In addition, the Change in the assay listed under Rattus norvegicus was -51%.
With `Cc1cccc(C)c1NC(=O)NCC1(c2ccccc2)CCCC1`, the IC50 against O-acyltransferase was 190 nM.
The same measure, in the same setting: the figure for `Cc1ccc(NC(=O)NCC2(c3ccccc3)CCCCC2)c(C)c1` is 5500 nM.
The compound `CCc1cccc(C(C)C)c1NC(=O)NCC1(c2ccccc2)CCCCC1` came in with an IC50 on O-acyltransferase of 20 nM. Also, in the assay filed under Rattus norvegicus, the Change was -70%.
On O-acyltransferase, `CC(C)c1cccc(C(C)C)c1NC(=O)NCC1(c2ccccc2)CCC1` came in with an IC50 of 28 nM.
`CC(C)c1cccc(C(C)C)c1NC(=O)Nc1ccccc1`: on O-acyltransferase, the concentration for half-maximal inhibition (IC50) amounted to 910 nM.
The compound `Cc1cccc(C(C)(C)C)c1NC(=O)NCC1(c2ccccc2)CCCC1` displayed an IC50 on O-acyltransferase of 18 nM. For the same compound, the Change in the assay filed under Rattus norvegicus is -61%.
As for `CC(C)c1cccc(C(C)C)c1N=C(N)NCC1(c2ccccc2)CCCC1`, at O-acyltransferase, the half-inhibitory concentration (IC50) amounted to 12000 nM.
`CC(C)c1cccc(C(C)C)c1NC(=O)NCC(c1ccccc1)C(C)(C)C` (configuration not stated): at O-acyltransferase, it took 160 nM to reach half-maximal inhibition (IC50).
On to `CC(C)c1cccc(C(C)C)c1NC(=O)NCCC(c1ccccc1)c1ccccc1`, for which the IC50 on O-acyltransferase is 140 nM.
As for `CC(C)c1cccc(C(C)C)c1NC(=NC#N)NCC1(c2ccccc2)CCCC1`, on O-acyltransferase, the IC50 is 10000 nM.
The same measure, in the same setting: the same measure for `CC(C)c1cccc(C(C)C)c1NC(=O)NCC1c2ccccc2-c2ccccc21`: 27 nM; for `O=C(NCC1(c2ccccc2)CCCCC1)Nc1ccc(Cl)c(Cl)c1`: 3800 nM.
`O=C(NCC1(c2ccccc2)CCCCC1)Nc1ccc(Cl)cc1` gave an IC50 against O-acyltransferase of 2200 nM.
On the same count and under the same terms, the figure for `CC(C)c1cccc(C(C)C)c1NC(=O)NCC1(c2cccnc2)CCCC1` is 97 nM; for `CC(C)c1cccc(C(C)C)c1NC(=O)NCC1(c2cccs2)CCCC1` it is 12 nM.
For the compound `CCc1cccc(C(C)C)c1NC(=O)NCC1(c2ccccc2)CCCC1`, inhibition against O-acyltransferase was half-maximal at 25 nM (IC50). Moreover, the Change in the assay filed under Rattus norvegicus is recorded as -59%.
Compound `CC(C)c1cccc(C(C)C)c1NC(=O)NC1CC1c1ccccc1` (configuration not stated) gave an IC50 on O-acyltransferase of 2000 nM.
Consider `O=C(NCC1(c2ccccc2)CCCCC1)Nc1ccccc1C(F)(F)F`, for which half-maximal inhibition against O-acyltransferase (IC50) required 200 nM.
As to `O=C(NCC1(c2ccccc2)CCCCC1)Nc1cccc(Cl)c1Cl`, the IC50 against O-acyltransferase was found to be 1300 nM. Compared with the last compound, the IC50 is about 6.5-fold higher.
In turn, `CN(C)c1cccc(N(C)C)c1NC(=O)NCC1(c2ccccc2)CCCC1` showed an IC50 at O-acyltransferase of 110 nM. Against the preceding compound, the IC50 is about 12-fold lower.
The compound `CC(C)c1ccccc1NC(=O)NCC1(c2ccccc2)CCCCC1` yielded an IC50 against O-acyltransferase of 390 nM.
As to `Cc1cc(C)c(NC(=O)NCC2(c3ccccc3)CCCC2)c(C)c1`, half-maximal inhibition on O-acyltransferase (IC50) was put at 3300 nM.
On to `CC(C)c1cccc(C(C)C)c1NC(=O)NCC1(c2ccsc2)CCCC1`, for which the midpoint of inhibition on O-acyltransferase, the IC50, lay at 18 nM.
`CC(C)c1cccc(C(C)C)c1NC(=O)NC(=O)C1(c2ccccc2)CCCC1` returned an IC50 against O-acyltransferase of 160 nM.
The same measure, in the same setting: the figure for `O=C(NCC1(c2ccccc2)CCCC1)Nc1c(F)cc(F)cc1F` is 870 nM.
On to `CCc1cccc(CC)c1NC(=O)NCC1(c2ccccc2)CCCC1`, for which the IC50 at O-acyltransferase is 56 nM. For the same compound, the Change in the assay filed under Rattus norvegicus is recorded as -63%.
At O-acyltransferase, `O=C(NCC1(c2ccccc2)CCCCC1)Nc1cc(Cl)ccc1Cl` displayed a concentration for half-maximal inhibition (IC50) of 2700 nM. This counts as single-digit micromolar.
On the same count and under the same terms, the same measure for `O=C(NCC1(c2ccccc2)CCCC1)Nc1c(Cl)cccc1Cl`: 240 nM.
The same measure, in the same setting: the figure for `CCCCCC(CCCCC)(CNC(=O)Nc1c(C(C)C)cccc1C(C)C)c1ccccc1` is 26 nM.
In turn, `CC(C)c1cccc(C(C)C)c1NC(=O)NCc1ccccc1` gave an IC50 on O-acyltransferase of 360 nM. This IC50 lies about 14-fold higher than the previous one.
As to `CCOC(=O)c1ccc(NC(=O)NCC2(c3ccccc3)CCCCC2)cc1`, the IC50 against O-acyltransferase is 6100 nM.
Compound `Cc1ccc(C)c(NC(=O)NCC2(c3ccccc3)CCCCC2)c1` returned an IC50 against O-acyltransferase of 470 nM.
In the case of `CC(C)c1cccc(C(C)C)c1NC(=O)NC1(c2ccccc2)CCCC1`, 65 nM corresponded to half-maximal inhibition against O-acyltransferase (IC50). Compared with the last compound, the IC50 is about 7.2-fold lower.
Same read-out and setting: the same measure for `CC(C)c1cccc(C(C)C)c1NC(=O)NCC(C)(C)c1ccccc1`: 26 nM.
For `Cc1cccc(C)c1NC(=O)NCC1(c2ccccc2)CCCCC1`, 120 nM corresponded to half-maximal inhibition against O-acyltransferase (IC50). Further, the Change in the assay listed under Rattus norvegicus is given as -44%.
`CC(C)c1cccc(C(C)C)c1NC(=O)NCC1(c2cccc3ccccc23)CCCC1` returned an IC50 on O-acyltransferase of 34 nM.
On O-acyltransferase, `CC(C)c1cccc(C(C)C)c1NC(=O)NCCc1ccccc1` showed an IC50 of 88 nM.
For the compound `COc1cc(OC)c(NC(=O)NCC2(c3ccccc3)CCCC2)c(OC)c1`, the IC50 against O-acyltransferase was determined as 1400 nM.
Regarding `O=C(NCC1(c2ccccc2)CCCC1)Nc1ccc(F)cc1F`, on O-acyltransferase, the IC50 was 1300 nM.
As to `CC(C)c1ccc(NC(=O)NCC2(c3ccccc3)CCCCC2)cc1`, on O-acyltransferase, the midpoint of inhibition, the IC50, lay at 1500 nM. This IC50 and that of the compound before are within 1.5-fold of each other.
Consider `CCCCC(CCCC)(CNC(=O)Nc1c(C(C)C)cccc1C(C)C)c1ccccc1`, for which the half-maximal inhibitory concentration (IC50) against O-acyltransferase worked out at 30 nM.
`O=C(NCC1(c2ccccc2)CCCC1)Nc1c(Cl)cc(Cl)cc1Cl`: the IC50 on O-acyltransferase worked out at 960 nM.
The compound `COc1ccccc1NC(=O)NCC1(c2ccccc2)CCCCC1` had an IC50 on O-acyltransferase of 270 nM.
For the compound `CC(C)c1cccc(C(C)C)c1NC(=O)NCC1(c2ccc3ccccc3c2)CCCC1`, on O-acyltransferase, inhibition was half-maximal at 260 nM (IC50).
In turn, `CCC(CC)(CNC(=O)Nc1c(C(C)C)cccc1C(C)C)c1ccccc1` had a 50% inhibitory concentration (IC50) at O-acyltransferase of 17 nM.
Compound `Cc1ccccc1NC(=O)NCC1(c2ccccc2)CCCCC1` came in with an IC50 on O-acyltransferase of 640 nM.
Take `CC(C)c1cccc(C(C)C)c1NC(=O)NCC1(c2ccccc2)CC1`: the IC50 against O-acyltransferase is 18 nM.
For `CC(C)c1cccc(C(C)C)c1NC(=S)NCC1(c2ccccc2)CCCC1`, the IC50 against O-acyltransferase came out at 2330 nM.
Regarding `CC(C)c1cccc(C(C)C)c1NC(=O)NC(Cc1ccccc1)c1ccccc1` (configuration not stated), the IC50 on O-acyltransferase was found to be 31 nM.
Consider `O=C(NCC1(c2ccccc2)CCCCC1)Nc1ccc(I)cc1`, for which the IC50 against O-acyltransferase is 2300 nM. This IC50 is about 74-fold higher than that of the compound before.
At O-acyltransferase, `CC(C)c1cccc(C(C)C)c1NC(=O)NCC1(c2ccccc2)CCCC1` had an IC50 of 17 nM. Further, in the assay filed under Rattus norvegicus, the Change was -73%.
In the case of `CCc1cccc(CC)c1NC(=O)NCC1(c2ccccc2)CCCCC1`, the IC50 against O-acyltransferase turned out to be 51 nM. Besides, the Change in the assay filed under Rattus norvegicus is recorded as -60%.
`Cc1cccc(C(C)C)c1NC(=O)NCC1(c2ccccc2)CCCCC1` showed an IC50 at O-acyltransferase of 58 nM. Besides, the Change in the assay filed under Rattus norvegicus is on record as -56%.
As for `O=C(NCC1(c2ccccc2)CCCCC1)Nc1ccccc1`, the half-maximal inhibitory concentration (IC50) against O-acyltransferase was found to be 2300 nM.
`Cc1cccc(NC(=O)NCC2(c3ccccc3)CCCCC2)c1` yielded an IC50 on O-acyltransferase of 2800 nM. The IC50 values of the last two compounds are within 1.5-fold of each other.
On O-acyltransferase, `CCOC(=O)c1ccccc1NC(=O)NCC1(c2ccccc2)CCCCC1` had an IC50 of 4200 nM. Against the preceding compound, the IC50 is about 1.5-fold higher.
With `CC(C)c1cccc(C(C)C)c1NC(=O)NCCc1ccc2ccccc2c1`, at O-acyltransferase, half-maximal inhibition (IC50) required 39 nM.
